Active and inactive are the calls of the source. The rule behind the calls is not given here.
Tests used:
Cannabinoid receptor 1 [1] = biological target: T1, Cannabinoid receptor 1 (Homo sapiens, UniProt P21554); assay: Agonist activity at human CB1 receptor expressed in CHO cells co-expressing Galpha16 assessed as increase in calcium mobilization at 10 uM measured at 1 sec interval for 90 secs by calcium-5 dye based FLIPR assay relative to CP55,940; format: cell-based; conditions: 0.025 h
Cannabinoid receptor 2 [2] = biological target: T2, Cannabinoid receptor 2 (Homo sapiens, UniProt P34972); assay: (§1) Antagonist activity at human CB2 receptor expressed in CHO cells co-expressing Galpha16 assessed as inhibition of CP55,940-induced calcium mobilization preincubated for 15 mins followed by CP55,490 addition measured at 1 sec interval for 90 secs by calcium-5 dye based FLIPR assay; format: functional, cell-based
T2 sequence (P34972 whole entry): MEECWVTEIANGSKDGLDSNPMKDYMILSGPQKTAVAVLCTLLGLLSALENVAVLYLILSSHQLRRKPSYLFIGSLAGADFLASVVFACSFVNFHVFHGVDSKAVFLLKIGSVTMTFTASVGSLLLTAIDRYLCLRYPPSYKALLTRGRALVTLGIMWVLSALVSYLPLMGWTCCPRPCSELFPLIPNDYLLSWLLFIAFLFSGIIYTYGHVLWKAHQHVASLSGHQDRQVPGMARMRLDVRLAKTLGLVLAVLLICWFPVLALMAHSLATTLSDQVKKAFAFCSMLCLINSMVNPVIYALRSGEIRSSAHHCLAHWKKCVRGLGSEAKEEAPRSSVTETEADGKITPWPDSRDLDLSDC

Cannabinoid receptor 2 [3] = biological target: T2, Cannabinoid receptor 2; assay: Agonist activity at human CB2 receptor expressed in CHO cells co-expressing Galpha16 assessed as increase in calcium mobilization at 10 uM measured at 1 sec interval for 90 secs by calcium-5 dye based FLIPR assay relative to CP55,940; format: functional, cell-based
How it was run: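 CB2 agonist screen in stable human CB2-CHO-RD-HGA16 cells. Cells were Calcium 5 dye-loaded for 45 min at 37 °C in HBSS/HEPES/probenecid buffer, pH 7.4, and pretreated with vehicle. FLIPR Tetra then added compound at a single concentration. Fluorescence (485/525 nm) was expressed as % of CP55,940 Emax.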

Cannabinoid receptor 2 [4] = biological target: T2, Cannabinoid receptor 2; assay: as §1, with “mobilization at 10 uM” for “mobilization”, “assay relative to CP55,940” for “assay”; format: functional, cell-based
Cannabinoid receptor 1 [5] = biological target: T1, Cannabinoid receptor 1; assay: PAM antagonist activity at human CB1 receptor expressed in CHO cells co-expressing Galpha16 assessed as inhibition of CP55,940-induced calcium mobilization up to 100 nM preincubated for 15 mins followed by CP55,490 addition measured at 1 sec interval for 90 secs by calcium-5 dye based FLIPR assay; format: functional, cell-based
Liver [6] = assay: (§2) Half life in rat liver microsomes in presence of NADPH by LC-MS/MS analysis; format: ADME, microsome; conditions: microsomes
How it was run: (§3)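 Compound was incubated at 37 °C with rat liver microsomes (0.5 mg/mL protein) in 100 mM potassium phosphate, pH 7.4, with 1 mM NADPH. Samples were taken at 0, 5, 15, 30 and 45 min and quenched 1:1 with ice-cold stop solution containing labetalol. Half-life and clearance are mean ± SD of two independent experiments.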

Liver [7] = assay: Clearance in rat liver microsomes in presence of NADPH by LC-MS/MS analysis; format: ADME, microsome; how it was run: as §3
Rattus norvegicus [8] = assay: Reduction in cocaine-induced reinstatement of cocaine seeking behavior in Sprague-Dawley rat at 10 mg/kg pretreated for 10 mins followed by cocaine treatment on day following last extinction session; format: functional, organism-based
How it was run: (§4)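 Adult male Sprague-Dawley rats (280-300 g) with jugular catheters self-administered cocaine (0.75 mg/kg/infusion, FR1 rising to FR5) in 2-hr daily sessions for 14 days, followed by extinction. On the day after the last extinction session, compound was given 10 min before a cocaine prime (10 mg/kg i.p.). Active lever presses were counted over the 2-hr reinstatement session.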

[9] = biological target: Cannabinoid receptor 1 (Mus musculus) (UniProt P47746); assay: PAM antagonist activity at CB1 receptor in CD-1 mouse cerebellar membranes assessed as increase in [3H]CP55,940 binding after 90 mins relative to control; set-up: scale not given: the % may be the effect or the level left; conditions: Cerebellum, Membrane
Cannabinoid receptor 1 (Mus musculus), sequence (P47746 whole entry, looked up): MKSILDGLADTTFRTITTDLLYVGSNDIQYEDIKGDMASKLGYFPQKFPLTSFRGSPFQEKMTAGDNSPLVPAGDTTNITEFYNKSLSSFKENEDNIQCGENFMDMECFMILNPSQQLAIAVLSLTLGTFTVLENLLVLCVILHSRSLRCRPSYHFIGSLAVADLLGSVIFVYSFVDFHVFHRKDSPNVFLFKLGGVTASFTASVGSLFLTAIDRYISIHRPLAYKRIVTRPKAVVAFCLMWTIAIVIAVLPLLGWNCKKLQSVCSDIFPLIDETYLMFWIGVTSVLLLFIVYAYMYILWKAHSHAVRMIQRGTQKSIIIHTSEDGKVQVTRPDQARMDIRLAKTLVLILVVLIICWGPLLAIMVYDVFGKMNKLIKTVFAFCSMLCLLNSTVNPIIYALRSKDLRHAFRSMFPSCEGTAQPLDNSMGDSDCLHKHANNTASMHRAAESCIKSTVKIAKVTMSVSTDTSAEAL

[10] = biological target: Cannabinoid receptor 1 (Mus musculus) (UniProt P47746); assay: PAM antagonist activity at CB1 receptor in CD-1 mouse cerebellar membranes assessed as inhibition of CP55,940-induced [35S]GTPgammaS binding after 60 mins; conditions: Cerebellum, Membrane
Cannabinoid receptor 1 [11] = biological target: Cannabinoid receptor 1 (Mus musculus, UniProt P47746); assay: Allosteric modulation of CB1 receptor in CD-1 mouse cerebellar membranes assessed as inhibition of CP55,940-induced [35S]GTPgammaS binding after 60 mins; format: functional, cell membranes, Cerebellum, Membrane
Cannabinoid receptor 1 (Mus musculus, UniProt P47746), sequence (P47746 whole entry): as the sequence (P47746 whole entry, looked up) above
How it was run: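 They were preincubated 10 min with adenosine deaminase (3 U/ml) in buffer containing 1 mg/ml BSA, then incubated 60 min at 30 °C with 30 µM GDP, 0.1 nM [35S]GTPγS, 100 nM CP55,940 and compound (0.1% DMSO). Nonspecific binding was measured with 30 µM GTPγS. Read-out was filtration.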

Cannabinoid receptor 1 [12] = biological target: Cannabinoid receptor 1 (Rattus norvegicus, UniProt P20272); assay: Allosteric modulation of CB1 receptor in rat cerebellar membranes assessed as inhibition of CP55,940-induced [35S]GTPgammaS binding; format: functional, cell membranes, Cerebellum, Membrane
Cannabinoid receptor 1 (Rattus norvegicus, UniProt P20272), sequence (P20272 whole entry): as the sequence (P47746 whole entry, looked up) above, with D95E counted along it

[13] = as §2; format: ADME, microsome; conditions: liver microsomes; how it was run: as §3
Rattus norvegicus [14] = assay: Reduction in cocaine-induced reinstatement of cocaine seeking behavior in Sprague-Dawley rat at 30 mg/kg pretreated for 10 mins followed by cocaine treatment on day following last extinction session; format: functional, organism-based; how it was run: as §4

T1 sequence (P21554 whole entry): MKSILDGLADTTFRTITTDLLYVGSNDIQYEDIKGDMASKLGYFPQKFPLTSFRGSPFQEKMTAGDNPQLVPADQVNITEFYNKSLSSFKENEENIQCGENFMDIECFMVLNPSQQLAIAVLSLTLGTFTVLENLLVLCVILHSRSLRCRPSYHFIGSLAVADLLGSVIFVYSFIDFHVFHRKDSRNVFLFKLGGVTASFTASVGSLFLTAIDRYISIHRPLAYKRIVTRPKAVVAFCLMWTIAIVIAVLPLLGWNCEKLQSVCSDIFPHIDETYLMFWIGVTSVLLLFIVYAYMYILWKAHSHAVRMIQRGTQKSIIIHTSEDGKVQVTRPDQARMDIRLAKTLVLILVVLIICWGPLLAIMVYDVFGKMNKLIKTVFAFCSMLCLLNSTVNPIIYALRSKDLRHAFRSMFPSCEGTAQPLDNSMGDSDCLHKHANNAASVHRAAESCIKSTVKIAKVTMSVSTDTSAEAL

Row | SMILES | Emax at 10 µM (Cannabinoid receptor 1 [1]) [%] | Emax (Cannabinoid receptor 2 [3]) [%] | Imax (Cannabinoid receptor 2 [4]) [%] | further results
1 | Cc1ccccc1-c1cccc(NC(=O)Nc2ccc(Cl)cc2)c1 | 6 | < 10 | – | IC50 (Cannabinoid receptor 2 [2]): > 10 µM
2 | O=C(Nc1ccc(Cl)cc1)Nc1cccc(-c2ccc(C(=O)c3ccccc3)cc2)c1 | 13 | < 10 | < 50 | –
3 | COc1cccc(-c2cccc(NC(=O)Nc3ccc(Cl)cc3)c2)n1 | 2 | < 10 | < 50 | –
4 | O=C(Nc1ccc(Cl)cc1)Nc1cccc(-c2ccc3c(c2)Cc2ccccc2-3)c1 | 0 | < 10 | < 50 | –
5 | O=C(Nc1ccc(Cl)cc1)Nc1cccc(-c2cnc3ccccc3c2)c1 | 3 | < 10 | – | IC50 (Cannabinoid receptor 2 [2]): 4.1 µM
6 | O=C(Nc1ccc(Cl)cc1)Nc1cccc(-c2ccc(F)cc2F)c1 | 9 | < 10 | < 50 | –
7 | O=C(Nc1ccc(Cl)cc1)Nc1cccc(-c2ccc3ccccc3c2)c1 | 7 | < 10 | < 50 | –
8 | Cc1cccc(-c2cccc(NC(=O)Nc3ccc(Cl)cc3)c2)c1 | – | < 10 | < 50 | –
9 | CC(C)(C)c1ccc(-c2cccc(NC(=O)Nc3ccc(Cl)cc3)c2)cc1 | 4 | < 10 | < 50 | –
10 | O=C(Nc1ccc(Cl)cc1)Nc1cccc(-c2cncnc2)c1 | 9 | < 10 | – | IC50 (Cannabinoid receptor 2 [2]): 3.4 µM
11 | O=C(Nc1ccc(Cl)cc1)Nc1cccc(-c2ccc3occc3c2)c1 | 1 | < 10 | < 50 | –
12 | O=C(Nc1ccc(Cl)cc1)Nc1cccc(-c2ccc(Cl)cc2)c1 | 21 | < 10 | < 50 | –
13 | O=C(Nc1ccc(Cl)cc1)Nc1cccc(-c2cccnc2)c1 | 34 | < 10 | < 50 | –
14 | COc1cc(-c2cccc(NC(=O)Nc3ccc(Cl)cc3)c2)ccn1 | 23 | < 10 | < 50 | –
15 | O=C(Nc1ccc(Cl)cc1)Nc1cccc(-c2cc(Cl)cc(Cl)c2)c1 | 16 | < 10 | < 50 | –
16 | O=C(Nc1ccc(Cl)cc1)Nc1cccc(-c2cccc(O)c2)c1 | 10 | < 10 | < 50 | –

Row | SMILES | Emax at 10 µM (Cannabinoid receptor 1 [1]) [%] | Emax (Cannabinoid receptor 2 [3]) [%] | Imax (Cannabinoid receptor 2 [4]) [%] | further results
17 | O=C(Nc1ccc(Cl)cc1)Nc1cccc(-c2cccc([N+](=O)[O-])c2)c1 | 17 | < 10 | – | IC50 (Cannabinoid receptor 2 [2]): > 10 µM
18 | O=C(Nc1ccc(Cl)cc1)Nc1cccc(-c2c(Cl)cccc2Cl)c1 | 17 | < 10 | < 50 | –
19 | O=C(Nc1ccc(Cl)cc1)Nc1cccc(-c2ccc(Cl)c(Cl)c2)c1 | 20 | < 10 | – | IC50 (Cannabinoid receptor 2 [2]): > 10 µM
20 | O=C(Nc1ccc(Cl)cc1)Nc1cccc(-c2ccccn2)c1 | 9 | < 10 | < 50 | –
21 | CC(C)(C)c1cc(-c2cccc(NC(=O)Nc3ccc(Cl)cc3)c2)cc(C(C)(C)C)c1 | 10 | < 10 | < 50 | –
22 | O=C(Nc1ccc(Cl)cc1)Nc1cccc(-c2cccc(-c3ccccc3)c2)c1 | 1 | < 10 | < 50 | –
23 | COc1cccc(-c2cccc(NC(=O)Nc3ccc(Cl)cc3)c2)c1 | 13 | < 10 | < 50 | –
24 | CC(C)Oc1cccc(-c2cccc(NC(=O)Nc3ccc(Cl)cc3)c2)c1 | – | < 10 | < 50 | –
25 | O=C(Nc1ccc(Cl)cc1)Nc1cccc(-c2ccc(F)cc2)c1 | 9 | < 10 | – | IC50 (Cannabinoid receptor 2 [2]): > 10 µM; inhibition (Cannabinoid receptor 1 [5]): Active; t1/2 (Liver [6]): > 300 min; CLH (Liver [7]): < 4.6 µL/min/mg; Activity (Rattus norvegicus [8]): Active; Activity [9]: 215%; inhibition [10]: Dose-dependent effect
26 | Cc1ccnc(-c2cccc(NC(=O)Nc3ccc(Cl)cc3)c2)c1 | 3 | < 10 | < 50 | –
27 | O=C(Nc1ccc(Cl)cc1)Nc1cccc(-c2ccc3c(c2)OCO3)c1 | 10 | < 10 | < 50 | –
28 | O=C(Nc1ccc(Cl)cc1)Nc1cccc(-c2ccccc2)c1 | 5 | < 10 | < 50 | –
29 | O=C(Nc1ccc(Cl)cc1)Nc1cccc(-c2ccc(-c3ccccc3)cc2)c1 | 0 | < 10 | < 50 | IC50 (Cannabinoid receptor 1 [11]): > 10 µM
30 | O=C(Nc1ccc(Cl)cc1)Nc1cccc(-c2ccncc2)c1 | 15 | < 10 | < 50 | t1/2 (Liver [6]): 41.9 min; CLH (Liver [7]): 33.1 µL/min/mg
31 | O=C(Nc1ccc(Cl)cc1)Nc1cccc(-c2cccc(N3CCCC3)n2)c1 | 28 | < 10 | – | IC50 (Cannabinoid receptor 2 [2]): > 10 µM; IC50 (Cannabinoid receptor 1 [12]): 0.042 to 0.074 µM; half-life [13]: 13 to 13.4 min; CLH (Liver [7]): 113.7 µL/min/mg; Activity (Rattus norvegicus [14]): Active
32 | O=C(Nc1ccc(Cl)cc1)Nc1cccc(-c2ccc3ccccc3n2)c1 | 5 | < 10 | < 50 | –
